Compound activity deposited in PubChem BioAssay by several laboratories.
Beta apoptosis: blocks beta cell apoptosis; INS-1E cytokine-induced death, ATP luminescence, 48 h; percent of positive-control rescue, neutral wells zero; protection from apoptosis, % (concentration not given with the values); 0.8% of 300,000 active; AID 435005;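 active = Every replicate reaches about 75%, or at least half do and their mean reaches it too, limit read from the data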;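 note: higher means more ATP so stronger rescue from cytokine killing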
WT yeast gro inh: growth inhibition of WT yeast, mitochondrial fusion screen | 2.1% of 190,000 active | inhibition, % at 10 µM | mitochondrial fusion phenotypic screen, WT strain | AID 1362; in the data active = inhibition above about 58%; tested in S. cerevisiae
CSC inhib: cancer stem cell inhibition. cancer stem cell-like cells viability, luminescence. inhibition, % at 7.5 µM. 1.1% of 300,000 active. AID 2717; in the data active = inhibition above about 75%; tested in HMLE shEcad cells
Efflux pump inh: antifungal efflux pump inhibition, Nile Red retention. 0.44% of 330,000 active. AID 485275. S. cerevisiae Candida pump triplex. inhibition, % at 10 µM;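 active = plate passing quality check with inhibition over a set limit, or well fluorescence over plate mean plus 4 SD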;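 note: Nile Red retained in pooled yeast measured as flow cytometry median fluorescence; higher means more Nile Red kept so more efflux inhibition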
T cruzi inh: blocks replication of Trypanosoma cruzi; AID 1885; T. cruzi beta-gal in NIH3T3, luminescence, 90 h; inhibition, % (concentration not given with the values); 1.4% of 300,000 active;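 active = mean inhibition across valid replicates above about 55%, limit read from the data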;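 note: signal also drops with host cell toxicity which is not excluded here; higher percent means less beta-gal luminescence so fewer parasites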
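Assay system: NIH/3T3 fibroblasts plus reporter T. cruzi. Amount: NIH/3T3 cells, 5,000 per well. Buffer or medium: DMEM, 2% fetal bovine serum. Doses: compound pinned at 50 nL/well, DMSO. Schedule: ≥90 h infection period, 3 h prior cell attachment. Signal: luminescent β-galactosidase signal after 60 min lysis. Read-out: parasite load inhibition, %.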
SUMO Mot1 rescue: inhibitors of SUMOylation pathway: yeast Mot1-301 growth rescue; 1% of 320,000 active; S. cerevisiae Mot1-301 growth rescue, ATP luminescence, 38.5C; percent above DMSO median, 100 means doubled; growth rescue, % at 18.8 µM; AID 2716;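 active = every valid replicate shows activation above 250% relative to neutral control wells; inactive = the rest, any valid replicate at or below 250%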
Hits are given with their value; n = inactive; u = inconclusive; x = not tested or not shown. A selection: hits, their analogues and other compounds. The true share with any hit is near 4.8%.

SMILES	Beta apoptosis	WT yeast gro inh	CSC inhib	Efflux pump inh	T cruzi inh	SUMO Mot1 rescue
CC(C)C[C@@H](CSc1ccccc1)N1CCN(CC(C)C)CCC1=O	n	x	n	n	n	n
O=C(/C=C/c1ccccc1)NC(NC(=S)Nc1cc(Cl)ccc1Cl)C(Cl)(Cl)Cl (configuration not stated)	n	n	u	n	75.1	n
C=CCOc1c(Br)cc(CNn2nnnc2N)cc1OC	n	n	n	n	n	n
CCCOc1ccc(/C=N/Nc2cc(N3CCOCC3)ncn2)c(O)c1	91	x	98	n	n	n
C/C(=N\Nc1nc(N)cc(Cl)n1)c1ccc(Cl)c(Cl)c1	n	n	n	n	n	n
CCCc1c(C(=O)N/N=C/c2cccnc2)nnn1-c1nonc1N	n	x	n	n	n	n
Cc1ccc(-c2csc3ncnc(Nc4ccc(N5CCOCC5)cc4)c23)cc1	n	64	n	n	n	n
Cc1ccc2[nH]c3c(N4CCc5ccccc5C4)ncnc3c2c1	101.0	n	n	n	n	x
O=C(NNc1ccc(Cl)cc1)c1sccc1Cl	n	x	94.4	n	n	n
CCOc1cccc(/C=N/NC(=O)c2cc(C3CC3)[nH]n2)c1O	96	x	128	n	n	n
C/C(=N\NC(=O)c1cc(-c2cccnc2)nc2ccccc12)c1ccccc1O	86.4	n	x	n	63.4	n
O=C(COC(=O)/C=C/c1ccc(S(=O)(=O)N2CCOCC2)cc1)NCc1ccc(F)cc1	n	n	n	n	n	307
Cc1[nH]n(-c2ccccc2)c(=O)c1/C=N\NC(=O)C1COc2ccccc2O1 (configuration not stated)	78	n	n	n	n	n
Nc1ncnc2c1ncn2[C@@H]1O[C@H](CNC(=O)[C@@H](N)COCc2ccccc2)[C@@H](O)[C@H]1O	x	x	x	n	x	x
Cc1cc(N2CCN(C)CC2)nc2ccc(NC(=O)c3ccccc3F)cc12	n	n	n	n	65	n
O=C([C@H](Cc1ccccc1)N1C(=O)c2ccccc2C1=O)N1CCOCC1	n	x	n	n	x	n
CC(=O)N1CCC(N(CCCOC(C)C)S(=O)(=O)c2ccc([N+](=O)[O-])cc2)CC1	n	x	n	n	n	n
COc1ccccc1CN1CCNC(=O)C1CC(=O)NC1CCCCCC1 (configuration not stated)	n	x	n	n	n	n
CCOC(=O)c1c(NC(=O)C(NCCN(C)C)c2ccccc2)sc2c1CCCC2 (configuration not stated)	n	x	n	n	n	n
Cc1nnn(-c2nonc2N)c1C(=O)N/N=C/c1cccc2ccccc12	n	n	n	n	n	n
FC(F)Oc1ccc(/C=N/n2c(Cc3ccc(Br)cc3)n[nH]c2=S)cc1	n	x	n	n	n	n
Cc1ccc(C2(C)CC(C)(C)N(C(=O)CSc3nnc(C)s3)c3ccccc32)cc1 (configuration not stated)	n	59.2	n	n	n	n
COC(=O)C1(C)NCCc2c1[nH]c1ccccc21 (configuration not stated)	n	x	n	n	n	n
COP(=O)(OC)C(Nc1ccc([N+](=O)[O-])cc1)c1ccccc1 (configuration not stated)	n	x	n	n	n	n
Cc1ccc(CNS(=O)(=O)c2cc3c4c(c2)C(C)C(=O)N4CCC3)cc1 (configuration not stated)	n	x	n	n	n	n
SMILES	Beta apoptosis	WT yeast gro inh	CSC inhib	Efflux pump inh	T cruzi inh	SUMO Mot1 rescue
CCOC(=O)c1c(C)n(-c2ccc(C)cc2)c2ccc(OCC(O)CN3CCN(C)CC3)cc12 (configuration not stated)	x	92.3	x	x	x	x
COc1ccc(/C=N/NC(=O)c2ccc(CSc3nc(C)cc(C)n3)cc2)cc1O	n	n	n	n	n	n
C/C(=N\Nc1cc(N2CCOCC2)nc(C)n1)c1ccc(F)cc1	n	x	n	n	n	n
CCCNC(=S)Nc1ccccc1	n	x	n	n	n	n
O=C(Cc1cn(Cc2cccc(Cl)c2)c2ccccc12)N1CCCCCC1	n	68.5	n	n	58.9	n
COc1cc(CCN2C(=O)c3cccc4cccc(c34)C2=O)c(S(=O)(=O)N2CCC(C)CC2)cc1OC	n	n	n	n	58.6	n
CCc1ccc(C(=O)Cn2ncc(Cl)c(Cl)c2=O)cc1	n	n	n	n	60	n
NC(N)=N/N=C/c1ccc(Cl)c(Cl)c1	n	x	n	n	n	n
Cc1ccc(C2CCN(C(=S)Nc3cccc(C)c3)C2)cc1 (configuration not stated)	n	78	n	n	n	n
COCCCN(C(=S)Nc1cc(C)cc(C)c1)C(C)c1ccncc1 (configuration not stated)	n	n	n	n	n	n
Cc1ccccc1OCC(=O)NNC(=O)Cn1[nH]c(=O)c2ccccc2c1=O	n	x	n	n	x	n
Cc1nnc(SCC(=O)Nc2nc(-c3ccccc3)cs2)n1N	n	n	n	n	n	n
Cc1cc(C)c(C)c(S(=O)(=O)N2CCC(C(=O)NCC(c3ccccc3)N(C)C)CC2)c1C (configuration not stated)	n	x	n	n	n	n
Cc1ccc(NS(=O)(=O)c2ccc(C(=O)Nc3nncs3)cc2)cc1	n	x	n	n	x	n
CCCCN(CC)CCNC(=S)Nc1ccc2nc(N3CCN(C)CC3)cc(C)c2c1	n	x	n	n	64	n
S=C(NCCSCc1ccc(Cl)cc1)Nc1ccccc1	n	78.8	n	n	n	n
CC(=O)c1ccc(N2C(=O)CC(N3CCN(S(=O)(=O)c4ccc(C)c(C)c4)CC3)C2=O)cc1 (configuration not stated)	n	x	n	n	x	n
CCCSc1nc2sc3c(c2c(=O)n1CC)CC(C)(C)OC3	n	x	n	n	n	n
CS(=O)(=O)Nc1cccc(C2=NN(C(=O)c3ccco3)C(c3cccs3)C2)c1 (configuration not stated)	n	x	n	n	n	n
Cn1c(C(=O)OC(C(=O)NC(C)(C)C)c2cccnc2)cc2sccc21 (configuration not stated)	n	n	n	n	64	n
O=c1c(Cc2c(F)cccc2Cl)c(O)ccn1CCc1c[nH]c2ccccc12	n	n	n	n	n	n
CCC(CO)Oc1cc(NCc2ccc(C(C)(C)C)cc2)c2ncn(C(C)C)c2c1 (configuration not stated)	137	x	x	n	x	n
CCc1ccc(C(=O)NNc2ccc(F)cc2F)cc1	n	x	n	n	n	339
COc1ccc(Nc2nc(N3CCCCC3)c3ccccc3n2)cc1	n	75	n	n	n	n
O=c1c2[nH]c3ccccc3c2ncn1CCC1=CCCCC1	n	n	n	n	n	n
O=C(CSc1ncnc2c1nnn2Cc1ccc(F)cc1)NCC1CCCO1 (configuration not stated)	n	x	n	n	n	n
COC(=O)C1=CN(c2ccc(OC)cc2)C=C(C(=O)OC)C1c1ccc([N+](=O)[O-])cc1	n	x	n	n	60.2	n
Cc1ccc(-n2c(N)c(C#N)c(-c3ccccc3)c(C#N)c2=O)cc1	n	70	n	n	n	n
COC(=O)C1=C(C(=O)OC)[C@@H]2Nc3ccccc3[C@@]23C[C@@H](C(=O)OC)N(C(=O)NC2CCCCC2)C3=N1	n	x	n	n	n	n
Cc1ccc(C=Nc2ccc(N(C)C)cc2)o1	n	n	n	n	61	n
